Measurements as given in paper PMC6226115 (Clinical and Translational Science, 2018).
Marks after values point to notes of the source that are not given here.

What was measured:
[1] = target: T1, GlyT1 (Rattus norvegicus, UniProt P28572); experiment: Inhibition of [3H]-glycine uptake in rat primary cortical neurons; assay type: cell-based; conditions: IC50, inhibition of [3H]-glycine uptake, mean
T1 sequence (P28572 1-638): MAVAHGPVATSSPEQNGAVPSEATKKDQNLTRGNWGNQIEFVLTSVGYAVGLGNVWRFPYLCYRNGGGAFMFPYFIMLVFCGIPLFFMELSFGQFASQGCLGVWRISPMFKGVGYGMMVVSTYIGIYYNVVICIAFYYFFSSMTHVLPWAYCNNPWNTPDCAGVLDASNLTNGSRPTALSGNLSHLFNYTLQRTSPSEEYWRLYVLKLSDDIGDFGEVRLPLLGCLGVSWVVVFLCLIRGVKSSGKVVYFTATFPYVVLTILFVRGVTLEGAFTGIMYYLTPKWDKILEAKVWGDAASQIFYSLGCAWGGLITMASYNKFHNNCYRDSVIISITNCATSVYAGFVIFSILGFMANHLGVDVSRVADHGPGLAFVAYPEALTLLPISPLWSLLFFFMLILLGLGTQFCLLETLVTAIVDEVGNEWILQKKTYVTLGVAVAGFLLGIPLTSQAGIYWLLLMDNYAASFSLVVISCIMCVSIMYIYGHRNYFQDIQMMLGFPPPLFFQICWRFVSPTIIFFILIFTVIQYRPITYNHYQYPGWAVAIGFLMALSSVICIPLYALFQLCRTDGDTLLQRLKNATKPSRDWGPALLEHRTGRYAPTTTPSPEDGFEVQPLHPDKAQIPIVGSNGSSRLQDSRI
In short: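 Cortical neurons from E18 rats were differentiated in vitro for 7, 11 or 18 days, then run as a scintillating-plate uptake assay: 20 min incubation, inhibitor 0.9–3000 nM in HBSS with 5 mM alanine, and 200 nM [3H]glycine (0.01 mCi/mL) with counting over 57 min. IC50s came from four-parameter fits per experiment and were then averaged.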

[2] = target: T2, human GlyT2 (Homo sapiens, UniProt Q9Y345); experiment: Inhibition of [3H]-glycine uptake in HEK cells overexpressing human GlyT2; assay type: cell-based
T2 sequence (Q9Y345 1-797): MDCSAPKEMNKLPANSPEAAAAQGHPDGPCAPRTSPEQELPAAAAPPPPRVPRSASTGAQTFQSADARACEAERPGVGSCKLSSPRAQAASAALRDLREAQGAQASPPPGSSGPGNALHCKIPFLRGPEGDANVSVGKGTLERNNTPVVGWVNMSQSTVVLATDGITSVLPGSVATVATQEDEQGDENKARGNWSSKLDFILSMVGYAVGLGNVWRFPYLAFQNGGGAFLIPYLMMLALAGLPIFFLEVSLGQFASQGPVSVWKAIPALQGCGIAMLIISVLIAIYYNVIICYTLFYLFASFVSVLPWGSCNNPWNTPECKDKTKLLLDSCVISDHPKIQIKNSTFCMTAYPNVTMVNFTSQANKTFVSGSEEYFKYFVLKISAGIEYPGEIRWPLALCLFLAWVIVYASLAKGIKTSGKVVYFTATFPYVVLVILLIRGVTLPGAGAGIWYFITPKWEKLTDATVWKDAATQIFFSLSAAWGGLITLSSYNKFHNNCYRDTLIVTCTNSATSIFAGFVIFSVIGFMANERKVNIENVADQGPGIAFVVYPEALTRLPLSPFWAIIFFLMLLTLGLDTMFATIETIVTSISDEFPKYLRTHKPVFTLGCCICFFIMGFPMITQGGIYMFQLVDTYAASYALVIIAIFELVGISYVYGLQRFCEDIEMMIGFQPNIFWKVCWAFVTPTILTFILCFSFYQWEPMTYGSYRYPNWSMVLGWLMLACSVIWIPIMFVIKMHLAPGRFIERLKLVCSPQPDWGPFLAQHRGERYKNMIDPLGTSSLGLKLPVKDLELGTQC
In short: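 HEK cells overexpressing human GlyT2 were grown on scintillating microplates and incubated 20 min with inhibitor at 0.9–3000 nM in HBSS containing 5 mM alanine. Uptake was started with 250 nM [3H]glycine (0.0125 mCi/mL), and counting ran immediately over 57 min. IC50 came from a four-parameter log(inhibitor)-response fit.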

[3] = Compound levels in rat plasma and CSF; assay type: in vivo; conditions: plasma, po
In short: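 Adult male Wistar rats (200–220 g) were given a single oral dose of 0.2, 0.6 or 2 mg/kg in 0.5% Natrosol with 0.01% Tween-80 (n = 8 per group). At 90 min, under s.c. inactin/ketavet anaesthesia, blood and cisterna magna CSF were taken. Plasma was stored at −20°C and CSF at −70°C. Drug was measured by HPLC-MS/MS, and CSF/plasma ratio was derived.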

[4] = Phase I pharmacokinetics in plasma and CSF, multiple dosing over 14 days; assay type: in vivo, human; conditions: for AUC0–14: after first dose, geometric mean (% gCV); for Tmax / Cmax: male, human, po
In short: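 Healthy males received 5–50 mg orally once daily for 14 days. CSF was collected hourly via lumbar catheter for 14 h after dose 1 and by puncture before the last dose. Plasma was sampled hourly on days 1 and 14, every 24 h on days 2–4 and every 48 h on days 6–12. Drug was measured by validated HPLC-MS/MS with noncompartmental analysis. Steady state was judged from trough plasma concentrations (days 2–14) using pairwise 95% CIs.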

## C[C@@H](Oc1ccc(S(C)(=O)=O)cc1C(=O)N1C[C@@H]2C[C@]2(c2cc(C(F)(F)F)on2)C1)C(F)(F)F [BI 425809]
[1]
  IC50: 5.2 ± 1.2 nM
[2]
  IC50: > 10000 nM
[3]; 0.2 mg/kg
  concentration at 90 min: 79 nM
[3]; 0.6 mg/kg
  concentration at 90 min: 217 nM
[3]; 2 mg/kg
  concentration at 90 min: 723 nM
[4]; CSF, 5 mg oral, n = 6
  AUC0–14: 0.0299 µM·h
[4]; CSF, 10 mg oral, n = 6
  AUC0–14: 0.0598 µM·h
[4]; CSF, 25 mg oral, n = 6
  AUC0–14: 124.0 (27.2) ^e nM
[4]; CSF, 50 mg oral, n = 5
  AUC0–14: 0.26 µM·h
[4]; healthy volunteers, once daily dosing, trough plasma concentrations
  Steady state achieved by: ≤ 6 days
[4]; CSF
  Tmax: 5 to 8 h
[4]; CSF, 5 mg
  Cmax: 2.9 nM
  Tmax: 8 h
[4]; CSF, 10 mg
  Cmax: 5.6 nM
  Tmax: 5.5 h
[4]; CSF, 25 mg
  Cmax: 12.2 nM
  Tmax: 6.1 h
[4]; CSF, 50 mg
  Cmax: 25 nM
  Tmax: 8.1 h
[4]; plasma
  Tmax: 3 to 5 h
[4]; plasma, 5 mg
  Cmax: 42.3 nM
  Tmax: 5 h
[4]; plasma, 10 mg
  Cmax: 85.6 nM
  Tmax: 4.5 h
[4]; plasma, 25 mg
  Cmax: 176 nM
  Tmax: 3 h
[4]; plasma, 50 mg
  Cmax: 328 nM
  Tmax: 5 h
[4]; plasma, 5 mg oral, n = 6
  AUC0–14: 0.421 µM·h
[4]; plasma, 10 mg oral, n = 6
  AUC0–14: 0.829 µM·h
[4]; plasma, 25 mg oral, n = 7
  AUC0–14: 1,840 (24.2) ^d nM
[4]; plasma, 50 mg oral, n = 5
  AUC0–14: 3.3 µM·h
